Twelve molecules from ChEMBL document CHEMBL3044755, “5-Methyl-1,2,3-thiadiazoles synthesized via ugi reaction and their fungicidal and antiviral activities” (J Agric Food Chem, 2010) can be followed below.

Series [1] concerns Fusarium oxysporum. The series can be described thus: Fungicidal activity against Fusarium oxysporum at 50 ug/ml by growth inhibition method. Format: functional. Particulars: read-out: GI. The method in brief:
(§1)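 Mycelial growth inhibition on potato dextrose agar. The panel covered Alternaria solani, Botrytis cinerea, Cercospora arachidicola, C. beticola, Colletotrichum lagenarium, Fusarium oxysporum, Gibberella zeae, Puccinia triticina, Phytophthora infestans, Physalospora piricola, Pellicularia sasakii and Rhizoctonia solani.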

Series [2] relates to Botryosphaeria berengeriana. Briefly: Fungicidal activity against Botryosphaeria berengeriana at 50 ug/ml by growth inhibition method. Format: functional. Particulars: read-out: GI. In short, it runs like this:
as §1

The test system of series [3] is Tobacco mosaic virus. Briefly: In vitro antiviral activity against Tobacco mosaic virus (TMV) infected tobacco leaves at 500 ug/ml. Format: functional.
Series [4] concerns Botrytis cinerea. Briefly: Fungicidal activity against Botryotinia fuckeliana at 50 ug/ml by growth inhibition method. Particulars: read-out: GI. It counts as functional. The method in brief: as §1
Series [5] concerns Colletotrichum lagenaria. The series can be described thus: Fungicidal activity against Colletotrichum lagenaria at 50 ug/ml by growth inhibition method. Format: functional. Particulars: read-out: GI. The method in brief: as §1
Series [6] concerns Fusarium graminearum. Briefly: Fungicidal activity against Fusarium graminearum at 50 ug/ml by growth inhibition method. Format: functional. Particulars: read-out: GI. The method in brief:
as §1

Series [7] relates to Tobacco mosaic virus. Briefly: In vitro antiviral activity against Tobacco mosaic virus (TMV) infected tobacco leaves at 100 ug/ml. It counts as functional.
Series [8] has as its system Phytophthora infestans. Briefly: Fungicidal activity against Phytophthora infestans at 50 ug/ml by growth inhibition method. Format: functional. Particulars: read-out: GI. The method in brief:
as §1

Series [9] relates to Thanatephorus cucumeris. Briefly: Fungicidal activity against Thanatephorus cucumeris at 50 ug/ml by growth inhibition method. It counts as functional. Particulars: read-out: GI. In short, it runs like this:
as §1

Series [10] has as its system Alternaria solani. Briefly: Fungicidal activity against Alternaria solani at 50 ug/ml by growth inhibition method. It counts as functional. Particulars: read-out: GI. The method in brief:
as §1

In series [11] the test system is Mycosphaerella arachidis. The series can be described thus: Fungicidal activity against Mycosphaerella arachidis at 50 ug/ml by growth inhibition method. Format: functional. Particulars: read-out: GI. In short, it runs like this: as §1
Series [12] deals with Cercospora beticola. The series can be described thus: Fungicidal activity against Cercospora beticola at 50 ug/ml by growth inhibition method. It counts as functional. Particulars: read-out: GI. In short, it runs like this:
as §1

Series [13] deals with Tobacco mosaic virus. The series can be described thus: In vitro antiviral activity against Tobacco mosaic virus (TMV) infected tobacco leaves at 200 ug/ml. It counts as functional.
For series [14], the system named is Rhizoctonia solani. Briefly: Fungicidal activity against Rhizoctonia solani at 50 ug/ml by growth inhibition method. Particulars: read-out: GI. Format: functional. The method in brief:
as §1

For series [15], the system named is Puccinia triticina. The series can be described thus: Fungicidal activity against Puccinia triticina at 50 ug/ml by growth inhibition method. Particulars: read-out: GI. Format: functional. In short, it runs like this:
as §1

Series [16] relates to Tobacco mosaic virus. The series can be described thus: In vivo antiviral activity against Tobacco mosaic virus (TMV) infected tobacco leaves assessed as inactivation effect at 500 ug/ml co-treated with virus for 30 min before inoculation onto leaves measured at 2-3 days after viral challenge. It counts as functional. The method in brief: (§2)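 TMV (5.88 10-2 μg/mL) mixed with equal volume of compound solution for 30 min, then rubbed onto upper three leaves of six-leaf tobacco; solvent on lower three leaves as control. Lesions counted 2-3 days later, three repetitions. Inhibition (%) = (CK − A)/CK × 100 from mean lesion counts.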

Series [17] deals with Nicotiana tabacum. The series can be described thus: Phytotoxicity against Nicotiana tabacum (tobacco) plant. Format: organism-based. Particulars: in vivo.
Series [18] deals with Tobacco mosaic virus. The series can be described thus: In vivo antiviral activity against Tobacco mosaic virus (TMV) infected tobacco leaves assessed as protective effect at 500 ug/ml treated 12 hr before viral inoculation measured at 2-3 days after viral challenge. Format: functional. The method in brief:
(§3)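 Six-leaf tobacco; compound solution smeared over whole leaves, dried in greenhouse, then after 12 h TMV (5.88 10-2 μg/mL) rubbed onto upper three leaves, with solvent on lower three leaves as control. Local lesions counted 2-3 days post-inoculation, three repetitions. Inhibition (%) = (CK − A)/CK × 100 from mean lesion numbers.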

Series [19] concerns Nicotiana tabacum. The series can be described thus: Induction of systemic acquired resistance activity in TMV infected-Nicotiana tabacum (tobacco) leaves at 50 ug/ml. Format: functional. In short, it runs like this:
(§4)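 Tobacco/TMV system used for systemic acquired resistance induction. Inhibition ratio calculated from mean lesion numbers on inoculated leaves relative to corresponding control. Tiadinil and ribavirin run as controls.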

For series [20], the system named is Nicotiana tabacum. The series can be described thus: Induction of systemic acquired resistance activity in TMV infected-Nicotiana tabacum (tobacco) leaves at 100 ug/ml. It counts as functional. The method in brief:
as §4

The subject of series [21] is Tobacco mosaic virus. The series can be described thus: In vivo antiviral activity against Tobacco mosaic virus (TMV) infected tobacco leaves assessed as inactivation effect at 100 ug/ml co-treated with virus for 30 min before inoculation onto leaves measured at 2-3 days after viral challenge. Format: functional. The method in brief:
as §2

The subject of series [22] is Tobacco mosaic virus. The series can be described thus: In vivo antiviral activity against Tobacco mosaic virus (TMV) infected tobacco leaves assessed as protective effect at 100 ug/ml treated 12 hr before viral inoculation measured at 2-3 days after viral challenge. It counts as functional. In short, it runs like this:
as §3

One may read the inhibition as the drop in the measured response relative to a control, in per cent. Take `Cc1ccc(N(C(=O)c2nnsc2C)C(C(=O)NC(C)C)c2ccccc2[N+](=O)[O-])cc1Cl` (stereo unspecified): the inhibition of growth at 50 µg/mL in [1] is 14%; in [2], 39%; in series [4], 60%; in series [5] it was 10%; in [6] it was 12%; in [8], 24%. Also, the inhibition of growth at 50 µg/mL in [9] is 31%; in series [10], 26%; in [11], 5%; in series [12], 8%. The molecule further came in with an inhibition at 500 µg/mL in series [3] of 59%. Moreover, in series [7], the inhibition at 100 µg/mL was found to be 19%.
Consider `Cc1ccc(C(C(=O)NC(C)C)N(C(=O)c2nnsc2C)c2ccc(C)c(Cl)c2)cc1` (stereo unspecified), for which the inhibition of growth at 50 µg/mL in [1] was 19%; in series [2] it was 37%; in [4] it was 79%; in series [5] it was 11%; in [6], 0%; in [8], 0%. The inhibition of growth at 50 µg/mL came to 60% in series [9], 34% in series [10], 33% in series [11] and 9% in series [12]. Also, the inhibition at 500 µg/mL in [3] came to 21%. For the same molecule, 200 µg/mL produced 11% inhibition in series [13].
With `Cc1ccc(N(C(=O)c2nnsc2C)C(C(=O)NC(C)C)c2cccc(O)c2)cc1Cl` (stereo unspecified), the inhibition of growth at 50 µg/mL is 30% in series [1]; 45% in series [2]; 73% in series [4]; 13% in [5]; 15% in series [6]; 30% in series [8]. The inhibition of growth at 50 µg/mL in series [9] turned out to be 59%; in [10], 33%; in series [11], 14%; in series [12], 23%. Moreover, the inhibition at 500 µg/mL in series [3] came to 24%. At 100 µg/mL the inhibition in series [7] was 13%.
Regarding `Cc1ccc(N(C(=O)c2nnsc2C)C(C(=O)NC(C)C)c2ccccc2O)cc1Cl` (stereo unspecified), the inhibition of growth at 50 µg/mL amounted to 18% in series [1]; 39% in series [2]; 75% in [4]; 7% in [5]; 18% in series [6]; 24% in [8]. Besides, the inhibition of growth at 50 µg/mL in series [9] amounted to 47%; in [10], 38%; in series [11] it was 9%; in series [12], 0%. The molecule also displayed an inhibition at 500 µg/mL in series [3] of 23%. Also, at 100 µg/mL the inhibition in series [7] was 18%.
Turning to `Cc1ccc(N(C(=O)c2nnsc2C)C(C(=O)NC(C)C)c2ccccc2)cc1F` (stereo unspecified), the inhibition of growth at 50 µg/mL in [14] amounted to 2%; in series [2] it was 0%; in series [5], 14%; in series [6], 27%; in [8] it was 38%; in series [15], 0%. Besides, the inhibition of growth at 50 µg/mL in series [9] was found to be 0%; in series [10], 13%; in series [11], 9%; in series [12], 0%. The molecule further had an inhibition at 500 µg/mL in [3] of 15%. At 100 µg/mL the inhibition in [7] was 5%.
Regarding `Cc1ccc(N(C(=O)c2nnsc2C)C(C(=O)NC(C)C)c2cccc([N+](=O)[O-])c2)cc1F` (stereo unspecified), the inhibition of growth at 50 µg/mL in [14] is 15%; in series [2], 0%; in series [5], 29%; in series [6], 45%; in [8] it was 13%; in series [15], 14%. In addition, the inhibition of growth at 50 µg/mL in series [9] amounted to 0%; in series [10], 13%; in [11], 27%; in series [12], 25%. Further, in series [3], the inhibition at 500 µg/mL came out at 14%. The molecule also registered an inhibition at 100 µg/mL in series [7] of 4%.
For `Cc1ccc(N(C(=O)c2nnsc2C)C(C(=O)NC(C)C)c2ccccc2[N+](=O)[O-])cc1F` (stereo unspecified), the inhibition of growth at 50 µg/mL in series [14] was 2%; in [2] it was 19%; in series [5], 14%; in [6] it was 27%; in series [8], 0%; in series [15] it was 0%. The inhibition of growth at 50 µg/mL stood at 39% in series [9], 0% in [10], 0% in [11] and 25% in [12]. The molecule further had an inhibition at 500 µg/mL in series [3] of 24%. The molecule further had an inhibition at 100 µg/mL in series [7] of 11%.
In the case of `Cc1ccc(N(C(=O)c2nnsc2C)C(C(=O)NC(C)C)c2ccc(Cl)cc2)cc1F` (stereo unspecified), the inhibition of growth at 50 µg/mL in series [14] turned out to be 15%; in series [2], 0%; in series [5], 14%; in series [6] it was 0%; in series [8] it was 38%; in series [15], 0%. The inhibition of growth at 50 µg/mL in series [9] was 28%; in series [10], 38%; in series [11], 0%; in series [12], 13%. For the same molecule, 500 µg/mL produced 12% inhibition in series [3]. In [7], 100 µg/mL produced 20% inhibition.
In the case of `Cc1ccc(N(C(=O)c2nnsc2C)C(C(=O)NC(C)C)c2cccc([N+](=O)[O-])c2)cc1Cl` (stereo unspecified), the inhibition of growth at 50 µg/mL in [1] was determined as 12%; in series [2], 45%; in series [4], 78%; in series [5], 10%; in [6] it was 33%; in series [8], 26%. Besides, the inhibition of growth at 50 µg/mL was determined as 52% in series [9], 33% in [10], 9% in series [11] and 46% in [12]. Further, the inhibition at 500 µg/mL in series [3] was 34%. 100 µg/mL produced 28% inhibition in series [7].
On to `Cc1ccc(N(C(=O)c2nnsc2C)C(C(=O)NC(C)C)c2cccc(F)c2)cc1Cl` (stereo unspecified), for which the inhibition of growth at 50 µg/mL in [1] was determined as 19%; in [2] it was 38%; in series [4] it was 78%; in [5], 10%; in [6], 23%; in series [8], 18%. Besides, the inhibition of growth at 50 µg/mL stood at 69% in series [9], 42% in series [10], 21% in series [11] and 33% in series [12]. For the same molecule, testing at 500 µg/mL in series [3] gave an inhibition of 18%. The inhibition at 100 µg/mL in [7] is 34%.
`Cc1ccc(N(C(=O)c2nnsc2C)C(C(=O)NC(C)C)c2ccccc2F)cc1Cl` (stereo unspecified): the inhibition of growth at 50 µg/mL in series [1] stood at 21%; in series [2], 33%; in series [4], 73%; in series [5], 10%; in [6] it was 37%; in [8], 15%. For the same molecule, the inhibition of growth at 50 µg/mL in series [9] was determined as 67%; in series [10], 40%; in [11], 21%; in [12], 25%. The molecule also showed an inhibition at 500 µg/mL in [3] of 34%. Further, the inhibition at 100 µg/mL in [7] was found to be 32%.
`NC(=O)c1ncn([C@@H]2O[C@H](CO)[C@@H](O)[C@H]2O)n1` [RIBAVIRIN]: the Activity in [16] is given as 59%; in series [17], “Non-toxic”; in series [18] it was 59%; in [19], 31%; in series [20] it was 28%; in series [21], 46%. Moreover, the Activity in series [22] is 30%. Also, the inhibition at 500 µg/mL in series [3] was 32%. The same molecule gave an inhibition at 100 µg/mL in series [7] of 20%.
